# According to ChEMBL document CHEMBL1138426, “Synthesis and DNA-binding ability of C2R-fluoro substituted DC-81 and its dimers” (Bioorg Med Chem Lett, 2007):
# Key:
# DNA [1] = assay: Binding affinity to calf thymus DNA at 1:5 (compound:DNA) molar ratio in pH 7.0, 37 degC after 18 hrs by thermal denaturation study; assay type: nucleic-acid assay; conditions: Bos taurus
# How it was run: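 Thermal denaturation of calf thymus DNA at pH 7.00 ± 0.01. The buffer was aqueous sodium phosphate (10 mM sodium phosphate + 1 mM EDTA). DNA was 100 μM and compound 20 μM, a 1:5 molar ratio. The mix was incubated at 37 °C for 0, 18 or 36 h before melting. ΔTm is the shift from the Tm of DNA alone (mean of 10 determinations), ±0.1–0.2 °C.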
# DNA [2] = assay: Binding affinity to calf thymus DNA at 1:5 (compound:DNA) molar ratio in pH 7.0, 37 degC after 36 hrs by thermal denaturation study; conditions: Bos taurus
SMILES,ΔTm (DNA [1]),ΔTm (DNA [2])
COc1cc2c(cc1OCCCCOc1cc3c(cc1OC)C(=O)N1C[C@H](F)C[C@H]1C=N3)N=C[C@@H]1C[C@@H](F)CN1C2=O,12.4 °C,14 °C
COc1cc2c(cc1O)N=C[C@@H]1CCCN1C2=O,0.7 °C,0.7 °C
COc1cc2c(cc1OCCCOc1cc3c(cc1OC)C(=O)N1C[C@H](F)C[C@H]1C=N3)N=C[C@@H]1C[C@@H](F)CN1C2=O,5.2 °C,6.2 °C
COc1cc2c(cc1O)N=C[C@@H]1C[C@@H](F)CN1C2=O,2.1 °C,2.3 °C
COc1cc2c(cc1OCCCCCOc1cc3c(cc1OC)C(=O)N1C[C@H](F)C[C@H]1C=N3)N=C[C@@H]1C[C@@H](F)CN1C2=O,16.9 °C,18.8 °C
COc1cc2c(cc1OCCCOc1cc3c(cc1OC)C(=O)N1CCC[C@H]1C=N3)N=C[C@@H]1CCCN1C2=O,15.1 °C,
